We go through 17 molecules from ChEMBL document CHEMBL1152384, “First steps in the direction of synthetic, allosteric, direct inhibitors of thrombin and factor Xa” (Bioorg Med Chem Lett, 2009).

Calls of active or inactive are those of the source. The calls are words filed in the database; no cut-off is given here. Bounds are passed on as bounds.

For experiment [1], the target named is Prothrombin (Homo sapiens) (UniProt P00734). The experiment can be described thus: Inhibition of human thrombin assessed as residual activity at < 4.3 mM by spectrophotometry. An outline of the steps: (§1)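 Thrombin activity read spectrophotometrically as the initial rate of hydrolysis of the chromogenic substrate Spectrozyme TH, with and without benzofuran inhibitor. Residual activity is expressed relative to the uninhibited enzyme.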

In experiment [2] the target is Coagulation factor X (Homo sapiens) (UniProt P00742). Put plainly: Inhibition of human factor 10a assessed as residual activity at < 4.3 mM by spectrophotometry. In short, it runs like this: (§2)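 Factor Xa activity followed by spectrophotometric measurement of the initial rate of hydrolysis of the chromogenic substrate S-2772, with and without benzofuran inhibitor. Residual activity is taken relative to the uninhibited enzyme.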
Coagulation factor X (Homo sapiens), sequence (P00742 41-179 limits assumed): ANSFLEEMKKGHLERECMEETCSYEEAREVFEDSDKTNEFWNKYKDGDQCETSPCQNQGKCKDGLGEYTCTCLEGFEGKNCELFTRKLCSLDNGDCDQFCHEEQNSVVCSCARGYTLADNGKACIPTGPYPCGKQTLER
Coagulation factor X (Homo sapiens), sequence (P00742 235-488 limits assumed): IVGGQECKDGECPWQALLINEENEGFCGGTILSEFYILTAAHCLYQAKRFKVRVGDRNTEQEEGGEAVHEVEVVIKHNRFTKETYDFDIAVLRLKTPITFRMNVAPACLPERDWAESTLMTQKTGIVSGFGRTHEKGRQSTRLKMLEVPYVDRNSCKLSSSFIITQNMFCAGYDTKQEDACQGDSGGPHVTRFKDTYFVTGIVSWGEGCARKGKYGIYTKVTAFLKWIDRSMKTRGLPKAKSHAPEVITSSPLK

The target in experiment [3] is Prothrombin (Homo sapiens) (UniProt P00734). The experiment can be described thus: Inhibition of human thrombin assessed as residual activity at 400 uM by spectrophotometry. An outline of the steps: as §1
For experiment [4], the target named is Coagulation factor X (Homo sapiens) (UniProt P00742). The experiment can be described thus: Inhibition of human factor 10a assessed as residual activity at […] by spectrophotometry. An outline of the steps: as §2
Experiment [5] addresses Prothrombin (Homo sapiens) (UniProt P00734). Put plainly: Inhibition of human thrombin assessed as residual activity at 2.9 mM by spectrophotometry. An outline of the steps:
as §1

Experiment [6] has as its target Coagulation factor X (Homo sapiens) (UniProt P00742). Put plainly: Inhibition of human factor 10a assessed as residual activity at 2.6 mM by spectrophotometry. An outline of the steps:
as §2

The target in experiment [7] is Prothrombin (Homo sapiens) (UniProt P00734). Put plainly: Inhibition of human thrombin assessed as residual activity at 4.3 mM by spectrophotometry. In short, it runs like this: as §1
Experiment [8] concerns the target Coagulation factor X (Homo sapiens) (UniProt P00742). Put plainly: Inhibition of human factor 10a assessed as decrease in catalytic rate per uM of S-2772 hydrolysis at 2.6 mM by Michaelis-Menten analysis relative to control. An outline of the steps: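 Factor Xa kinetics: initial rates of S-2772 hydrolysis measured spectrophotometrically at pH 7.4 and 25 °C over a range of substrate levels, with and without inhibitor. The hyperbolic dependence of rate on substrate was fitted to obtain KM and VMAX. Catalytic rate was compared with the inhibitor-free reaction.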

Take `CCOC(=O)c1c(C)oc2cc(OC)c(O)cc12`: the outcome in experiment [1] and in experiment [2] was inactive.
On to `CCOC(=O)CCc1c(C)oc2cc(OC)c(O)cc12`, for which the outcome in experiment [1] and in experiment [2] was inactive.
For the molecule `CCOC(=O)c1c(C)oc2cc(OS(=O)(=O)O)c(OC)cc12`, the outcome in experiment [1] and in experiment [2] was inactive.
Regarding `CCOC(=O)c1c(C)oc2cc(O)c(OC)cc12`, the result in experiment [1] and in experiment [2] was inactive.
For `Cc1oc2cc(O)c(O)cc2c1C(=O)O`, the outcome in experiment [3] and in experiment [4] was Active. Also, the Activity in experiment [5] is over 40%.
As to `COc1cc2oc(C)c(C(=O)O)c2cc1OS(=O)(=O)O`, the outcome in experiment [3] and in experiment [4] was Active. Moreover, the Activity was over 40% in experiment [5] and 42% in experiment [6].
As for `Cc1oc2cc(OS(=O)(=O)O)c(OS(=O)(=O)O)cc2c1C(=O)O`, the outcome in experiment [3] and in experiment [4] was Active. Further, the Activity is over 40% in experiment [5] and 75% in experiment [6].
As for `COc1cc2oc(C)c(CCC(=O)O)c2cc1OS(=O)(=O)O`, the result in experiment [3] and in experiment [4] was Active. Moreover, in experiment [5], the Activity is over 40%.
With `COc1cc2oc(C)c(CCC(=O)O)c2cc1O`, the outcome in experiment [3] and in experiment [4] was Active. Besides, the Activity in experiment [5] and in experiment [6] was over 40% each time.
For the molecule `CCOC(=O)CCc1c(C)oc2cc(OC)c(OS(=O)(=O)O)cc12`, the result in experiment [1] and in experiment [2] was inactive.
Turning to `COc1cc2oc(C)c(C(=O)O)c2cc1O`, the result in experiment [3] and in experiment [4] was Active. Also, the Activity in experiment [5] is over 40%.
As for `COc1cc2oc(C)c(CO)c2cc1O`, the outcome in experiment [1] and in experiment [2] was inactive.
For `COc1cc2c(C(=O)O)c(C)oc2cc1OS(=O)(=O)O`, the outcome in experiment [3], in experiment [7] and in experiment [4] was Active. The fold change (FC) in experiment [8] was found to be 3.6. For the same molecule, the Activity in experiment [5] was over 40%; in experiment [6], 86%.
Regarding `CCOC(=O)c1c(C)oc2cc(OC)c(OS(=O)(=O)O)cc12`, the outcome in experiment [1] and in experiment [2] was inactive.
On to `CCOC(=O)c1c(C)oc2cc(O)c(O)cc12`, for which the outcome in experiment [1] and in experiment [2] was inactive.
For the molecule `CCOC(=O)c1c(C)oc2cc(OS(=O)(=O)O)c(OS(=O)(=O)O)cc12`, the outcome in experiment [1] and in experiment [2] was inactive.
Consider `COc1cc2oc(C)c(COS(=O)(=O)O)c2cc1OS(=O)(=O)O`, for which the outcome in experiment [1] and in experiment [2] was inactive.
